# Laboratory results published in ChEMBL document CHEMBL4020840, “Synthesis and Biological Evaluation of Selenium-Containing 4-Anilinoquinazoline Derivatives as Novel Antimitotic Agents” (J Med Chem, 2018).
# How the values were obtained:
# A549 = experiment: Growth inhibition of human A549 cells after 48 hrs by MTT assay; format: functional, cell-based; settings: A549, 48 h
# HCT-116 = experiment: Growth inhibition of human HCT116 cells after 48 hrs by MTT assay; format: functional, cell-based; settings: HCT-116, 48 h
# Outline: (§1)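 MTT assay: log-phase cells plated at 5 × 10³/well for 24 h, then exposed to a range of test concentrations for 48 h. MTT (5 mg/mL) added for 4 h, formazan dissolved in DMSO, absorbance read at 570 nm. IC50 is the concentration giving 50% growth inhibition, from dose-response curves; at least three independent experiments, mean ± SE.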
# HepG2 = experiment: Growth inhibition of human HepG2 cells after 48 hrs by MTT assay; format: functional, cell-based; settings: HepG2, 48 h; outline: as §1
# MDA-MB-231 = experiment: Growth inhibition of human MDA-MB-231 cells after 48 hrs by MTT assay; format: functional, cell-based; settings: MDA-MB-231, 48 h; outline: as §1
# LoVo = experiment: Growth inhibition of human LoVo cells after 48 hrs by MTT assay; format: functional, cell-based; outline: as §1
# RKO = experiment: Growth inhibition of human RKO cells after 48 hrs by MTT assay; format: functional, cell-based; outline: as §1
# A549/CDDP = experiment: Growth inhibition of human A549/CDDP cells after 48 hrs by MTT assay; format: functional, cell-based; outline: as §1
# [1] = Growth inhibition of human HepG2/DOX cells after 48 hrs by MTT assay; format: functional, cell-based; outline: as §1
# [2] = Resistance factor, ratio of IC50 for human A549/CDDP cells to IC50 for human A549 cells; format: functional
# Outline: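 MTT assay: log-phase cells were seeded at 5 × 10³/well for 24 h, then exposed to a concentration series for 48 h. MTT (5 mg/mL) was added for 4 h, formazan was dissolved in DMSO, and A570 was read. IC50 values came from dose–response curves of at least three independent experiments. Resistance factor = IC50 in the resistant line / IC50 in the parental sensitive line.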
SMILES,IC50 (A549),IC50 (HCT-116),IC50 (HepG2),IC50 (MDA-MB-231),IC50 (LoVo),IC50 (RKO),IC50 (A549/CDDP),IC50 [1],Ratio IC50 [2]
COc1ccc(N(C)c2nc(C)nc3ccccc23)cc1OCC[Se]C#N,13 nM,18 nM,14 nM,13 nM,19 nM,27 nM,,,
Cc1nc(N(C)c2ccc([Se]C#N)c(C)c2)c2ccccc2n1,8 nM,13 nM,9 nM,16 nM,19 nM,17 nM,,,
COc1ccc(N(C)c2nc(C)nc3ccccc23)cc1[Se]C#N,49 nM,34 nM,59 nM,52 nM,73 nM,47 nM,,,
Cc1nc(N(C)c2ccc([Se]C#N)c(Cl)c2)c2ccccc2n1,7 nM,12 nM,12 nM,9 nM,12 nM,11 nM,,,
Cc1nc(N(C)c2ccc([Se]C#N)c(F)c2)c2ccccc2n1,4 nM,20 nM,37 nM,6 nM,13 nM,8 nM,,,
CN(c1ccc([Se]C#N)cc1)c1nc(C2CC2)nc2ccccc12,12 nM,62 nM,41 nM,29 nM,11 nM,51 nM,,,
COc1ccc(N(C)c2nc(C)nc3ccccc23)cc1C(=O)OCCCC[Se]C#N,155 nM,662 nM,975 nM,554 nM,1080 nM,1020 nM,,,
[2H]C([2H])([2H])c1nc(N(C)c2ccc([Se]C#N)cc2)c2ccccc2n1,7 nM,10 nM,21 nM,11 nM,14 nM,11 nM,,,
COc1ccc(N(C)c2nc(C)nc3ccccc23)cc1OCCCCCC[Se]C#N,5520 nM,6180 nM,4890 nM,3550 nM,8580 nM,1540 nM,,,
C[Se]c1ccc(N(C)c2nc(C3CC3)nc3ccccc23)cc1,13 nM,15 nM,32 nM,18 nM,11 nM,21 nM,,,
COc1ccc(N(C)c2nc(C)nc3ccccc23)cc1C(=O)OCCC[Se]C#N,250 nM,720 nM,340 nM,1180 nM,854 nM,1140 nM,,,
COc1ccc(N(C)c2nc(C)nc3ccccc23)cc1OCCCC[Se]C#N,1200 nM,512 nM,6460 nM,1350 nM,882 nM,1360 nM,,,
[2H]C([2H])([2H])c1nc(N(C)c2ccc([Se]C)cc2)c2ccccc2n1,3 nM,3 nM,5 nM,9 nM,5 nM,8 nM,,,
COc1ccc(N(C)c2nc(C)nc3ccccc23)cc1OCCC[Se]C#N,382 nM,852 nM,1040 nM,815 nM,921 nM,799 nM,,,
Cc1nc(N(C)c2ccc(OCC[Se]C#N)cc2)c2ccccc2n1,893 nM,2290 nM,1680 nM,317 nM,547 nM,652 nM,,,
COc1ccc(N(C)c2nc(C)nc3ccccc23)cc1OCCCCC[Se]C#N,2440 nM,256 nM,5210 nM,4410 nM,5210 nM,3560 nM,,,
COc1ccc(N(C)c2nc(C)nc3ccccc23)cc1OCCN,122 nM,198 nM,343 nM,682 nM,421 nM,343 nM,,,
COc1ccc(N(C)c2nc(C)nc3ccccc23)cc1[Se]C,11 nM,28 nM,17 nM,10 nM,3 nM,11 nM,,,
COc1ccc(/C=C\c2cc(OC)c(OC)c(OC)c2)cc1O [COMBRETASTATIN A4],,,9 nM,,,,17 nM,27 nM,
COc1ccc(N(C)c2nc(C)nc3ccccc23)cc1C(=O)OCC[Se]C#N,353 nM,951 nM,890 nM,1480 nM,2960 nM,2390 nM,,,
COc1ccc(N(C)c2nc(C)nc3ccccc23)cc1C(=O)OCCCCCC[Se]C#N,488 nM,1990 nM,2650 nM,2210 nM,1050 nM,1990 nM,,,
COc1ccc(N(C)c2nc(C)nc3ccccc23)cc1C(=O)OCCCCC[Se]C#N,592 nM,551 nM,667 nM,851 nM,714 nM,356 nM,,,
COc1ccc(N(C)c2nc(C)nc3ccccc23)cc1C(=O)NCC[Se]C#N,187 nM,313 nM,179 nM,1250 nM,561 nM,1170 nM,,,
C[Se]c1ccc(N(C)c2nc(C)nc3ccccc23)cc1Cl,2 nM,5 nM,4 nM,7 nM,3 nM,4 nM,,,
C[Se]c1ccc(N(C)c2nc(C)nc3ccccc23)cc1C,2 nM,3 nM,6 nM,7 nM,9 nM,8 nM,,,
COc1cccc2c1C(=O)c1c(O)c3c(c(O)c1C2=O)C[C@@](O)(C(=O)CO)C[C@@H]3O[C@H]1C[C@H](N)[C@H](O)[C@H](C)O1 [DOXORUBICIN],2900 nM,,1890 nM,,,,4590 nM,> 10000 nM,1.58
COc1ccc(N(C)c2nc(C)nc3ccccc23)cc1C[Se]C#N,98 nM,113 nM,1110 nM,153 nM,277 nM,316 nM,,,
